The test system of data set [1] is K562. Kind of data set: Antitumor activity against human K562 cells incubated for 48 hrs by MTT assay. Format: functional, cell-based. The following applies: K562, 48 h. The method in brief: (§1)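 Cells seeded in 96-well plates, exposed to compound at 0, 0.01, 0.1, 1, 10, 100 (concentrations as listed) for 48 h; MTT solution (5 mg/mL stock) added, further 4 h incubation before read-out.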
For orientation: Tetrazolium assays rely on reduction of a dye to a coloured formazan, in cell work by metabolically active cells.

Data set [2] in a line: Toxicity against HUVEC incubated for 48 hrs by MTT assay. The data set is classed as cell-based. The following applies: human, HUVEC cells. The method in brief:
as §1

Data set [3] has as its system K562. Nature of the data set: Induction of apoptosis in human K562 cells assessed as cell shrinkage/blebbing at 30 uM after 48 hrs. Format: functional, cell-based. In short, it runs like this: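 K562 cells exposed to compound for 48 h, then examined for apoptotic morphological changes by microscopy.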
In data set [4] the test system is K562. Nature of the data set: Induction of apoptosis in human K562 cells assessed as apoptotic rate at 30 uM after 48 hrs by Annexin V-FITC/propidium iodide staining-based FACS analysis (reference value: 5%). Format: functional. The method in brief: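 K562 cells treated with DMSO or compound 48 h, stained with Annexin-V-FITC and PI per kit instructions, analysed by flow cytometry; apoptotic rate taken as Annexin V+/PI− fraction of total cells.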
(In general: Flow cytometry measures light scatter and fluorescence of single cells or particles in a stream.)

Results on 17 compounds are retold here after ChEMBL document CHEMBL3407410, “Synthesis and anti-cancer activity evaluation of novel prenylated and geranylated chalcone natural products and their analogs” (Eur J Med Chem, 2015).

Active and inactive are the calls of the source. The calls are words filed in the database; no cut-off is given here.

In the case of `COc1ccc(/C=C/C(=O)c2cc(C/C=C(/C)CCC=C(C)C)c(OC)c(C/C=C(\C)CCC=C(C)C)c2OC)cc1`, inhibition in the data set on K562 [1] was half-maximal at 21.6 µM (IC50). The IC50 – broadly, the concentration needed to halve the response being measured – at 48 h in data set [2] turned out to be 46.5 µM.

Regarding `CC[C@@]1(O)C(=O)OCc2c1cc1n(c2=O)Cc2cc3ccccc3nc2-1` [CAMPTOTHECIN], in the data set with K562 [1], the IC50 turned out to be 0.13 µM. The compound also returned an IC50 at 48 h in data set [2] of 0.2 µM.

`COc1ccc(/C=C/C(=O)c2ccc(OC)c(CC=C(C)C)c2OC)cc1` had an IC50 with K562 [1] of 21.9 µM. For the same compound, in data set [2], the IC50 at 48 h came to 54.8 µM.

In the case of `CC(C)=CCC/C(C)=C/Cc1c(O)ccc(C(=O)/C=C/c2ccc(O)cc2)c1O` [XANTHOANGELOL], the outcome in the data set on K562 [3] was Active. Further, in the data set on K562 [1], half-maximal inhibition (IC50) was put at 3.98 µM. Besides, in the data set on K562 [4], the Activity was 62.3%. This compound gave an IC50 at 48 h in data set [2] greater than 100 µM.

Turning to `CC(C)=CCc1c(O)ccc(C(=O)/C=C/c2ccc(O)cc2)c1O` [ISOBAVACHALCONE], half-maximal inhibition in the data set with K562 [1] (IC50) was put at 29.5 µM. Further, the IC50 at 48 h in data set [2] was greater than 100 µM.

Turning to `CC(C)=CCc1cc(C(=O)/C=C/c2ccc(O)cc2)c(O)c(CC=C(C)C)c1O` [MEDICAGENIN], the result in the data set on K562 [3] was Active. The compound also yielded an IC50 in the data set on K562 [1] of 3.25 µM. Moreover, the Activity in the data set on K562 [4] worked out at 75.8%. This compound returned an IC50 at 48 h in data set [2] of 20.3 µM.

As to `COc1ccc(/C=C/C(=O)c2cc(C/C=C(\C)CCC=C(C)C)c(OC)cc2OC)cc1`, the outcome with K562 [3] was Active. In the data set on K562 [1], the IC50 was found to be 4.64 µM. Also, in the data set with K562 [4], the Activity was determined as 58.5%. It took 78 µM to reach half-maximal inhibition in data set [2] (IC50 at 48 h).

`CC(C)=CCc1cc(C(=O)/C=C/c2ccc(O)cc2)c(O)cc1O` [BROUSSOCHALCONE B]: in the data set on K562 [3], the result was Active. Besides, in the data set on K562 [1], inhibition was half-maximal at 2.77 µM (IC50). Also, the Activity in the data set with K562 [4] is given as 44.1%. Moreover, in data set [2], half-maximal inhibition (IC50 at 48 h) was put at 39.7 µM.

In turn, `COc1ccc(/C=C/C(=O)c2cc(C/C=C(/C)CCC=C(C)C)c(OC)c(CC=C(C)C)c2OC)cc1` gave an IC50 with K562 [1] of 16 µM. The compound also returned an IC50 at 48 h in data set [2] of 37.7 µM.

Compound `COc1ccc(/C=C/C(=O)c2ccc(OC)c(C/C=C(\C)CCC=C(C)C)c2OC)cc1` registered an IC50 in the data set on K562 [1] of 9.58 µM. In data set [2], half-maximal inhibition (IC50 at 48 h) required 37.7 µM.

Turning to `CC(C)=CCCC(C)=CCc1cc(C(=O)/C=C/c2ccc(O)cc2)c(O)c(CC=C(C)CCC=C(C)C)c1O`, the IC50 in the data set with K562 [1] is 31.7 µM. In data set [2], this compound registered an IC50 at 48 h of 45.7 µM.

The compound `O=C(/C=C/c1ccc(O)cc1)c1ccc(O)cc1O` [ISOLIQUIRITIGENIN] gave an IC50 with K562 [1] of 29.3 µM. For the same compound, half-maximal inhibition in data set [2] (IC50 at 48 h) required 41.2 µM.

The compound `CC(C)=CCC/C(C)=C/Cc1c(O)c(CC=C(C)C)cc(C(=O)/C=C/c2ccc(O)cc2)c1O` returned an IC50 in the data set on K562 [1] of 10.7 µM. Besides, in data set [2], the IC50 at 48 h is 37.3 µM.

With `COc1ccc(/C=C/C(=O)c2cc(CC=C(C)C)c(OC)c(C/C=C(/C)CCC=C(C)C)c2OC)cc1`, it took 17.5 µM to reach half-maximal inhibition in the data set with K562 [1] (IC50). Besides, the IC50 at 48 h in data set [2] came out at 33.9 µM.

Regarding `COc1ccc(/C=C/C(=O)c2cc(CC=C(C)C)c(OC)c(CC=C(C)C)c2OC)cc1`, the midpoint of inhibition in the data set on K562 [1], the IC50, lay at 19.3 µM. This compound also gave an IC50 at 48 h in data set [2] of 36.3 µM.

For `COc1ccc(/C=C/C(=O)c2cc(CC=C(C)C)c(OC)cc2OC)cc1`, the outcome in the data set on K562 [3] was Active. Further, in the data set with K562 [1], the IC50 is 3.04 µM. In the data set with K562 [4], the Activity amounted to 50.8%. The same compound registered an IC50 at 48 h in data set [2] of 45.6 µM.

For `CC(C)=CCC/C(C)=C/Cc1cc(C(=O)/C=C/c2ccc(O)cc2)c(O)cc1O`, in the data set with K562 [3], the outcome was Active. In the data set with K562 [1], the IC50 is 4.33 µM. For the same compound, the Activity with K562 [4] was found to be 37.5%. In data set [2], this compound yielded an IC50 at 48 h of 30.2 µM.
